Screens from PubChem BioAssay.
The list is not random: actives were taken first. Their share in the collection is about 3.5%.
ABCB1 inh: inhibitors of human ABCB1 transporter, ABCG2 counter-screen; P08183; CCRF-Adr cells, JC-1 efflux, flow cytometry; inhibition, % at 6.6 µM; 190,000 tested, 0.067% active; AID 1326; in the data active = inhibition above about 40%;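 also: 0% = vehicle and 100% = reference inhibitor; higher value means more JC-1 retained so stronger ABCB1 efflux block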
MEKK2mut PB1 HTS: signal of MEK5 binding to mutant human MEKK2 PB1 domain; bead flow cytometry, Alexa488-MEK5 binding to MEKK2 mutant; percent response, % at 10 µM; 290,000 tested, 0.35% active; in the data active = percent response above about 24%, passing the limit was not always enough
ABCG2 inh: inhibitors of human ABCG2 transporter, ABCB1 counter-screen | AID 1325 | inhibition, % at 6.6 µM | 190,000 tested, 0.1% active | IgMXP3 cells, JC-1 efflux, flow cytometry;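 active = inhibition above 80%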;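 also: 0% = DMSO and 100% = nicardipine control wells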
Target sequence (Q9UNQ0 whole entry, looked up): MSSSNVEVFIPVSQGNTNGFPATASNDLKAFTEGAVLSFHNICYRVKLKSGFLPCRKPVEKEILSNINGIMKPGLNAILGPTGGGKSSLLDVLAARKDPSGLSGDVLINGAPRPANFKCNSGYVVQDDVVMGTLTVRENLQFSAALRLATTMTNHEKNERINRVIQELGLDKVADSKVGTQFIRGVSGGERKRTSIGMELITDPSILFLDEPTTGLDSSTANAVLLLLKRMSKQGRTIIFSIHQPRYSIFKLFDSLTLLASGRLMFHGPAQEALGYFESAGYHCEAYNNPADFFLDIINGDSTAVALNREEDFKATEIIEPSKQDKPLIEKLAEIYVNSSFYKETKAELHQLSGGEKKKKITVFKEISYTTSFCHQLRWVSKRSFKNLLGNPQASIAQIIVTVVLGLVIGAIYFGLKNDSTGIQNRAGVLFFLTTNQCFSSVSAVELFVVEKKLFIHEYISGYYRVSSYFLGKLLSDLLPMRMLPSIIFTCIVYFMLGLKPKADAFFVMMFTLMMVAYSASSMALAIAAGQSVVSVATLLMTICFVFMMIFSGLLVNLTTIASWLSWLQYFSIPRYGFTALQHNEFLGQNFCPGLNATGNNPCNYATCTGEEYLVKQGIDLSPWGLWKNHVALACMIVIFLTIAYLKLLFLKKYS
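Times: 10 min at 25 °C | Test system: Two drug-resistant human cell lines, ABCG2 and ABCB1 | Quantity: 3 million cells/mL final, two lines in 1:1 ratio | Signal: Flow cytometry, 530 nm JC-1 signal | Dosing: Compound at 6.6 µM | Controls: Nicardipine and DMSO wells | Reagent: JC-1 as fluorescent efflux pump substrate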
MEKK2wt PB1 HTS: raises or lowers MEK5 binding to wildtype human MEKK2 PB1 domain; Q9Y2U5; binding response (% of control), % at 10 µM; 290,000 tested, 1.1% active; bead flow cytometry, Alexa488-MEK5 binding to MEKK2 WT; actives lie on both sides; in the data active = binding response below about 67% or above about 130%
MEKK3 PB1 HTS: MEKK3-MEK5 PB1 interaction, increase or decrease; AID 1529; binding response (% of control), % at 10 µM; 290,000 tested, 1.4% active; bead-based flow cytometry, Alexa488-MEK5 binding to MEKK3; actives lie on both sides; 0 = blocked by unlabeled MEK5, 100 = vehicle; Q99759;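 active = binding response more than 3 SD above or below the average of its plate-row segment, actives on both sides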;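 also: Alexa488 bead fluorescence after subtracting the streptavidin-only scavenger bead signal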
WT yeast gro inh: growth inhibition of WT yeast, mitochondrial fusion screen. AID 1362. inhibition, % at 10 µM. 190,000 tested, 2.1% active. mitochondrial fusion phenotypic screen, WT strain; in the data active = inhibition above about 58%; tested in S. cerevisiae
MEKK2wt confirm: raises or lowers MEK5 binding to wildtype human MEKK2, retest | shares compounds with MEKK3 PB1 HTS | bead flow cytometry, Alexa488-MEK5 binding to MEKK2 WT; actives lie on both sides | binding response (% of control), % at 10 µM | 5,900 tested, 2.4% active; in the data active = binding response below about 16% or above about 210%; inactive = in between
MEKK2mut confirm: signal of MEK5 binding to mutant human MEKK2, retest | shares compounds with MEKK3 PB1 HTS | bead flow cytometry, Alexa488-MEK5 binding to MEKK2 mutant | AID 1893 | percent response, % at 10 µM | 5,900 tested, 2% active; in the data active = percent response mostly above about 71%, no sharp cut-off; inactive = mostly below about 38%;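 also: higher means compound restores mutant binding toward wildtype level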
MEKK3-MEK5 inh: MEKK3-MEK5 PB1 inhibition, single concentration confirmation | shares compounds with MEKK3 PB1 HTS | bead flow cytometry, Alexa488-MEK5 binding to MEKK3; active compounds read low | binding response (% of control), % at 10 µM | 5,900 tested, 1.8% active;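 active = binding response below 72% of control, or above a set upper limit, though filed actives all read lower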;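 also: 100% = DMSO only wells and 0% = binding blocked by excess unlabeled MEK5; lower values mean stronger disruption of MEK5 binding to MEKK3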
* = called active by the depositor; x = no result given; [ ] = dose if it differs, or a comment.

SMILES	ABCB1 inh	MEKK2mut PB1 HTS	ABCG2 inh	MEKK2wt PB1 HTS	MEKK3 PB1 HTS	WT yeast gro inh	MEKK2wt confirm	MEKK2mut confirm	MEKK3-MEK5 inh
O=C(CN1CCCC1)NC12CC3CC(CC(C3)C1)C2	-0.1	-2.0	-0.6	94.0	98.0	-9.2	x	x	x
CC/C(=N\NC(=S)Nc1ccc(OC)cc1)c1ccc(OC(F)F)cc1	0.0	17.0	41.5	120.0	108.0	48.6	x	x	x
O=C(N/N=C/c1ccccc1F)NC1CCCCC1	1.6	1.0	37.7	105.0	140.0*	20.6	69.0	-17.0	68.0*
Cc1ccc(Cl)cc1N1CCN(C(=O)Cc2cn(C)c3ccccc23)CC1	0.4	5.0	1.6	117.0	130.0*	56.9	106.0	4.0	107.0
COc1ccc(CN(CC2CCC(C(=O)O)CC2)C(=S)Nc2cc(C)ccc2C)cc1 (stereo not drawn)	-0.2	-1.0	-0.3	94.0	102.0	-10.4	x	x	x
CN(C)CCCN(C(=O)c1ccc(S(=O)(=O)N(C)Cc2ccccc2)cc1)c1nc2cc3c(cc2s1)OCO3	x	41.0*	x	192.0*	112.0	x	189.0	45.0	107.0
Cc1cc(N/N=C/c2ccc(O)cc2O)nc(-c2ccccc2O)n1	-0.8	-2.0	-1.6	107.0	103.0	10.8	x	x	x
COc1ccccc1NC(=S)NC(NC(=O)c1ccco1)C(Cl)(Cl)Cl (stereo not drawn)	0.2	0.0	6.9	100.0	129.0*	-2.6	101.0	2.0	105.0
COc1ccc(-c2nsc3c(SCc4ccccc4)ncnc23)cc1	-0.4	0.0	-1.6	107.0	144.0*	-2.4	97.0	1.0	101.0
COc1ccc(C(=O)N2CCOCC2)cc1Br	1.1	7.0	4.9	121.0	125.0*	-0.1	93.0	-3.0	96.0
C=CCSC1=C(C#N)C(c2ccccc2OCC)CC(=O)N1 (stereo not drawn)	1.7	-22.0	5.4	-8.0*[inhibitor]	0.0*[inhibitor]	-1.1	111.0	7.0	105.0
CS(=O)(=O)N1CCN(c2ccc(NC(=O)c3cccnc3Cl)cc2)CC1	0.4	-20.0	-0.4	-3.0*[inhibitor]	1.0*[inhibitor]	-7.2	96.0	-7.0	84.0
CCCCCCCCC[n+]1cccc2c3ccccc3ccc21	0.8	19.0	4.7	135.0*	106.0	54.0	150.0	29.0	105.0
O=C(NCc1ccc(Cl)cc1)C(=O)NCC1OCCN1C(=O)c1cccs1 (stereo not drawn)	0.1	1.0	-1.1	111.0	153.0*	1.0	102.0	3.0	99.0
CCOC(=O)N1CCC(N(CCN(C)C)C(=S)Nc2cc(C)cc(C)c2)CC1	0.8	0.0	4.5	100.0	114.0	5.2	x	x	x
N=c1c2c(-c3ccccc3)c(-c3ccccc3)n(Cc3ccco3)c2ncn1CCCN1CCOCC1	-0.1	6.0	3.6	149.0*	116.0	7.5	127.0	10.0	95.0
N#Cc1c(NC(=S)NC(=O)Cc2cccs2)sc2c1CCCCC2	-0.3	x	5.3	x	x	44.5	x	x	x
O=S(=O)(Nc1ccc(-c2nnc(SCc3ccc(Cl)cc3)o2)cc1)c1ccccc1	0.5	3.0	-0.9	115.0	131.0*	34.0	94.0	-2.0	102.0
COc1ccccc1CNC(=O)COc1ccc(S(=O)(=O)N2CCCC2)cc1	x	-2.0	x	100.0	97.0	x	x	x	x
COc1ccc2c(c1)c(CC(=O)Nc1ccc(C(C)=O)cc1)c(C)n2C(=O)c1ccc(Cl)cc1	0.2	1.0	-0.3	92.0	47.0*[inhibitor]	26.4	105.0	-3.0	101.0
CCc1c(C)nc2cc(-c3ccc(OC)c(OC)c3)nn2c1N1CCCC1	1.1	-28.0	1.8	-1.0*[inhibitor]	2.0*[inhibitor]	-1.1	106.0	0.0	109.0
Clc1ccc2c(N/N=C/c3cccnc3)ccnc2c1	-0.7	0.0	0.7	106.0	109.0	27.6	x	x	x
OC1CCN(c2c3c(nc4cc(-c5cccc(F)c5)nn24)CCCC3)CC1	0.3	0.0	3.3	97.0	95.0	23.0	x	x	x
Nc1ccccc1NC(=O)c1ccccc1N	0.4	-16.0	1.2	3.0*[inhibitor]	3.0*[inhibitor]	12.5	100.0	-6.0	103.0
Cc1cccc(N(C(=O)c2snc(C(N)=O)c2N)C(C)C(=O)NCC2CCCO2)c1 (stereo not drawn)	0.6	25.0	1.1	119.0	130.0*	-7.0	74.0	-16.0	70.0*
SMILES	ABCB1 inh	MEKK2mut PB1 HTS	ABCG2 inh	MEKK2wt PB1 HTS	MEKK3 PB1 HTS	WT yeast gro inh	MEKK2wt confirm	MEKK2mut confirm	MEKK3-MEK5 inh
O=C(O)C12CC3CC(C1)CC(n1ncc(N4CCN(c5ccccc5)CC4)c(Cl)c1=O)(C3)C2	0.2	-1.0	3.0	102.0	145.0*	10.7	106.0	2.0	104.0
CC1=C(C(=O)OCCc2ccccc2)C(c2ccsc2)NC(=O)N1C (stereo not drawn)	1.5	-4.0	2.4	91.0	95.0	17.4	x	x	x
Cc1cccc(C)c1NC(=O)CS(=O)CC(=O)NC1CCCc2ccccc21 (stereo not drawn)	1.6	6.0	4.8	128.0	132.0*	-9.9	99.0	-3.0	100.0
COc1ccc(NC(=S)N2CCCC2)cc1	-0.1	-1.0	2.7	91.0	59.0*[inhibitor]	-12.2	99.0	-5.0	93.0
CC(=O)Nc1ccc(S(=O)(=O)N2CCN(c3nc(NC4CCCC4)c4ccccc4n3)CC2)cc1	0.4	18.0	0.9	163.0*	101.0	9.9	156.0	29.0	105.0
C=CCn1c(SCc2nc3ccccc3nc2C)nnc1-c1ccoc1C	0.4	7.0	1.9	103.0	98.0	2.8	x	x	x
CC(C)(C)c1ccc(C(O)CCCN2CCC(C(O)(c3ccccc3)c3ccccc3)CC2)cc1 (stereo not drawn)	0.5	24.0*	-0.9	212.0*	84.0	91.5*	142.0	33.0	107.0
CC(=O)c1c(C)[nH]c(C(=O)NC2=NCCS2)c1C	0.0	-14.0	4.1	3.0*[inhibitor]	2.0*[inhibitor]	2.8	1.0*[inhibitor]	-29.0	2.0*
CC(C)(C)C(=O)COC(=O)c1cc2ccccc2cc1O	0.3	-18.0	2.0	76.0	67.0*[inhibitor]	-36.8	98.0	7.0	102.0
O=C(CCCc1c[nH]c2ccccc12)NCc1cccs1	0.3	-6.0	6.4	99.0	102.0	-5.8	x	x	x
CC(NCc1ccc(OCc2ccc(Cl)cc2)cc1)C(O)c1ccccc1 (stereo not drawn)	1.0	4.0	0.8	144.0*	94.0	94.0	160.0	33.0	96.0
Nc1c(N(CCO)C(=O)COc2ccc(Cl)cc2)c(=O)[nH]c(=O)n1Cc1ccccc1	0.4	-1.0	5.9	98.0	131.0*	3.7	98.0	9.0	101.0
CSc1cccc(CN2CCN(Cc3ccccc3)C(CCO)C2)c1 (stereo not drawn)	0.3	-15.0	-0.1	58.0	48.0*[inhibitor]	-12.1	101.0	4.0	101.0
